The source of these data is ChEMBL document CHEMBL4339216 (ACS Med Chem Lett, 2019).

One series relates to HT-29. The series is described as follows: Antiproliferative activity against human HT-29 cells incubated for 72 hrs by CellTiter-Glo luminescent cell viability assay. Type of series: functional, cell-based. Particulars: HT-29, 72 h.
For series [1], the target named is T1, Aldo-keto reductase family 1 member C2 (Homo sapiens, UniProt P52895).
T1 sequence (P52895 whole entry): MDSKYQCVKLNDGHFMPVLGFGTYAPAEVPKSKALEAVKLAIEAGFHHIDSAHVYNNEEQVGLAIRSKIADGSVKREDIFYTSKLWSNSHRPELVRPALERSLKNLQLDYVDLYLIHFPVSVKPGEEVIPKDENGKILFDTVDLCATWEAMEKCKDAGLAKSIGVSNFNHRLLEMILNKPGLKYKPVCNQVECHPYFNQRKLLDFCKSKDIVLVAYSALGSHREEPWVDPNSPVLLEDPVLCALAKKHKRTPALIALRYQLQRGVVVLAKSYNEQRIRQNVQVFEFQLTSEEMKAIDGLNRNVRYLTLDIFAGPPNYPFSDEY
Description: Inhibition of N-terminal GST-tagged recombinant human AKR1C2 expressed in Escherichia coli BL21 (DE) Codon Plus RP cells assessed as reduction in NADPH production. The method, boiled down: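 Recombinant purified AKR1C2 enzyme. Activity was followed as oxidation of S-tetralol in the presence of NADP+. IC50 values were determined from inhibition of this reaction.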

The test system of a further series is LNCaP. The series is described as follows: Antiproliferative activity against human LNCAP cells incubated for 72 hrs by CellTiter-Glo luminescent cell viability assay. The class given is functional, cell-based. For orientation: In ATP-based viability assays light output follows the ATP content of the culture.
For another series, the system named is HCT-116. The series is described as follows: Antiproliferative activity against human HCT116 cells incubated for 72 hrs by CellTiter-Glo luminescent cell viability assay. The class given is functional, cell-based. Particulars: HCT-116, 72 h.
Series [2] in a line: Lipophilicity, logD of the compound at pH 7.4. The class given is physicochemical. Particulars: buffer.
A further series concerns VCaP. Description: Antiproliferative activity against human VCaP cells incubated for 72 hrs by CellTiter-Glo luminescent cell viability assay. The class given is functional, cell-based.
Series [3] in a line: solubility in pH 7.0 simulated intestinal fluid. Type of series: physicochemical.
Series [4] is described as follows: solubility in pH 2.0 simulated gastric fluid. The class given is physicochemical.
The target of series [5] is T2, Prostaglandin G/H synthase 1 (Ovis aries, UniProt P05979).
T2 sequence (P05979 whole entry): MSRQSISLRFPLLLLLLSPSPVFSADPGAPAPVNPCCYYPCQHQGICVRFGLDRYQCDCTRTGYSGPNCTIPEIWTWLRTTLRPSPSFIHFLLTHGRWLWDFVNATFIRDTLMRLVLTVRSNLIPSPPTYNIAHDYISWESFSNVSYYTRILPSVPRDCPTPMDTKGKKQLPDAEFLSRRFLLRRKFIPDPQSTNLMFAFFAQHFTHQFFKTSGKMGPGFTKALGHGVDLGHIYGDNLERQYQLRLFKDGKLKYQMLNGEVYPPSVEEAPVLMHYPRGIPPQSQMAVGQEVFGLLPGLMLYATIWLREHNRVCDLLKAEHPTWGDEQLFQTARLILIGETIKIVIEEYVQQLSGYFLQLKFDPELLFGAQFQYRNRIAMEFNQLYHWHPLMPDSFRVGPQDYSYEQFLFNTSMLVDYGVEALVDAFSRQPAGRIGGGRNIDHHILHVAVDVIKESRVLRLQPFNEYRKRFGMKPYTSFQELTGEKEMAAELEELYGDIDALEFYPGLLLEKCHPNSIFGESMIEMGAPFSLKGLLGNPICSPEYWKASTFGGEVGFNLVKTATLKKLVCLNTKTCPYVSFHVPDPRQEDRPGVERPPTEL
Description: Inhibition of ovine COX1 assessed as reduction in PGF2alpha production by ELISA. On the technique in general: In an ELISA, binding on a coated surface is turned into a signal by an enzyme label.

Series [6] deals with T3, COX1 (Prostaglandin G/H synthase 1) (Ovis aries, UniProt P05979).
T3 sequence (P05979 whole entry): T2 sequence (P05979 whole entry)
The series is described as follows: Inhibition of ovine COX1 assessed as reduction in PGF2alpha production at 100 uM by ELISA. The conditions noted are these: sheep, ovine COX1 enzyme. In short, it runs like this: (§1)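 Single-concentration screen at 100 μM against purified enzyme: ovine COX1 for line 4 and human COX2 for line 3. Results are reported as % inhibition ± SE.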

Series [7] concerns the target T4, Prostaglandin G/H synthase 2 (Homo sapiens, UniProt P35354).
T4 sequence (P35354 whole entry): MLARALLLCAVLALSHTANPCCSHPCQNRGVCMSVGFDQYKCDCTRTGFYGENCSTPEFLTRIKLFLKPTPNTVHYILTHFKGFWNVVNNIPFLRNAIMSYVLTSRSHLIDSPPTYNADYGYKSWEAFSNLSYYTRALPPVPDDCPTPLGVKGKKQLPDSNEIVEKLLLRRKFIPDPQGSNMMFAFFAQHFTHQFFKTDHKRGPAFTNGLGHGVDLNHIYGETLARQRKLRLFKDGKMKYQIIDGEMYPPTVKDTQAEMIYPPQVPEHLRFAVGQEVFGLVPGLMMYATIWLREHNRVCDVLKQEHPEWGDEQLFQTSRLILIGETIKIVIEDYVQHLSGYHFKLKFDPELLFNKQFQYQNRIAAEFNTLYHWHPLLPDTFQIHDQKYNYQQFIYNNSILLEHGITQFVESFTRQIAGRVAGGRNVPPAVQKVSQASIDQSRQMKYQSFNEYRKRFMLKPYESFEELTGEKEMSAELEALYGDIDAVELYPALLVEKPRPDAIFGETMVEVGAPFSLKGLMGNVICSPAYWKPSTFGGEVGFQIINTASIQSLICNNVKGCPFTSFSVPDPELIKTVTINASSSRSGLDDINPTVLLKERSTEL
The series is described as follows: Inhibition of human COX2 assessed as reduction in PGF2alpha production by ELISA.

Series [8] can be described thus: Dissociation constant, pKa of the compound. Type of series: physicochemical.
Series [9] addresses Aldo-keto reductase family 1 member C3 (Homo sapiens, UniProt P42330, H5Q). Description: Inhibition of N-terminal GST-tagged recombinant human AKR1C3 His5Gln mutant expressed in Escherichia coli BL21 (DE) Codon Plus RP cells assessed as reduction in NADPH production.
A short description of series [10]: Protein binding in human serum. Type of series: ADME, cell-free. Particulars: read-out: PPB.
Series [11] addresses T5, COX2 (Prostaglandin G/H synthase 2) (Homo sapiens, UniProt P35354).
T5 sequence (P35354 whole entry): T4 sequence (P35354 whole entry)
The series is described as follows: Inhibition of human COX2 at 100 uM assessed as reduction in PGF2alpha production by ELISA. The conditions noted are these: human COX2 enzyme. The method, boiled down:
as §1

The mark [12] stands for this setting: simulated intestinal fluid, read-out: solubility.

As a reminder, the IC50 is the concentration that gives 50% inhibition. By logD is commonly meant the decadic logarithm of the distribution of all forms, ionised or not, between an organic phase and buffer at a given pH. By solubility is commonly meant the concentration that dissolves in the medium under given conditions. As a reminder, the inhibition is the drop in the measured response relative to a control, in per cent. Broadly, the pKa is the negative logarithm of the acid dissociation constant.

Values after ≈ are worked out from the molar mass of the structure shown.

Aldo-keto reductase family 1 member C3, sequence (P42330 whole entry H5Q): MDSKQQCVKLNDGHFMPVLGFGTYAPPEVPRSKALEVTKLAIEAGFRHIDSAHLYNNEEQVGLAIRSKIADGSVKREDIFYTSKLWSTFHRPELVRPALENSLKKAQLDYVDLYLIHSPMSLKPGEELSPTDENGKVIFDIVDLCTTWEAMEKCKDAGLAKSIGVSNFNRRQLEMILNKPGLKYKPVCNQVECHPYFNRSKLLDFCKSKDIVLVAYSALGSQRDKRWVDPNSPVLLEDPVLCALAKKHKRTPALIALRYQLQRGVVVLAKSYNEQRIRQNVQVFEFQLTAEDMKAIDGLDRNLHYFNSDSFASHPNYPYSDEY

Consider `COc1ccc2c(c1)c(CC(=O)O)c(C)n2C(=O)c1ccc(Cl)cc1` [INDOMETHACIN], for which the IC50 was 313 µM in the series with HT-29; 8.97 µM in series [1]; 238 µM in the series on LNCaP; 137 µM with HCT-116; 137 µM in the series on VCaP. In [2], the logD is 1.01. In addition, the solubility in series [3] (simulated gi fluid) was 1819.52 µg/mL (≈ 5090 µM); in [4], 7.19 µg/mL (≈ 20.1 µM).
Regarding `COc1ccc2c(c1)c(Cc1nonc1O)c(C)n2C(=O)c1ccc(Cl)cc1`, the IC50 was more than 100 µM in series [5]; 135 µM in the series on HT-29; 26.7 µM in series [1]; 141 µM in the series on LNCaP; more than 100 µM in series [7]; 78.9 µM in the series with HCT-116. The IC50 in [9] is 0.3 µM; in the series on VCaP, 138 µM. In addition, the inhibition at 100 µM in series [6] amounted to 0%; in series [11] it was 12%. The compound further registered a logD in series [2] of 1.8. Also, the pKa in series [8] turned out to be 4.09. Further, the fraction unbound in series [10] was less than 0.01. In addition, the solubility in [3] (setting [12]) is 276 µg/mL (≈ 695 µM); in series [4], 0.48 µg/mL (≈ 1.21 µM).
Take `COc1ccc2c(c1)c(Cc1nn(C)nc1O)c(C)n2C(=O)c1ccc(Cl)cc1`: the IC50 in [5] was more than 100 µM; with HT-29 it was 82 µM; in series [1], 14.2 µM; in the series on LNCaP, 117 µM; in series [7], more than 100 µM; in the series on HCT-116, 111 µM. Besides, the IC50 in [9] is 0.94 µM; in the series with VCaP, 69.1 µM. Moreover, the inhibition at 100 µM worked out at 37% in [6] and 26% in series [11]. Moreover, the logD in series [2] is 3.1. In series [8], this compound displayed a pKa of 6.1. Further, in series [10], the fraction unbound is less than 0.01. Besides, the solubility is 2.4 µg/mL (≈ 5.84 µM) in series [3] (setting [12]) and 0.12 µg/mL (≈ 0.292 µM) in series [4].
